# Many of the other results were omitted from the sample, so hits are more common in it than they were.
# XBP1 UPR activ – activators of adaptive XBP1 UPR arm, primary screen, cell-based, CHO-XBP1 luciferase reporter, luminescence, uHTS; hit rate 0.33% among 330,000; AID 463104, 2010; activation, % at 20 µM; IRE1-XBP1 UPR activation; percent of tunicamycin response, DMSO as zero;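 active = versus positive control, 20 µM dose yields 30% or more activation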;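 also: 100% = tunicamycin at 10 µg/mL and 0% = DMSO only wells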
#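 Material: CHO cell line with stable XBP1 luciferase reporter; buffer or medium: F12 medium containing 10% fetal bovine serum; compound: single point, 20 µM final compound, 1% DMSO; incubation: 6 h treatment, 37 °C; measured by: glow luminescence from Steady-Glo reagent; evaluation: activation, % of tunicamycin; control set: tunicamycin high, DMSO low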
# Dynein transport – inhibitors of GR-EGFP nuclear translocation, primary screen, dynein cargo transport inhibitor project, imaging, high-content, 3617.4 mouse cells. hit rate 0.47% among 220,000. AID 1381, 2008. z-score, hits read low. test concentration mostly 20 µM; stimulated with dexamethasone, 1 µM; stronger effect = lower value;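 active = plate z-score of nuclear minus cytoplasmic receptor signal below a set negative limit, without overly bright fluorescence or cell loss, cut at about -3.5 in these data, passing the limit was not always enough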;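 also: z-score of nuclear minus cytoplasmic ring GR-EGFP intensity difference per well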
#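 Buffer or medium: tet-free medium with charcoal-stripped serum / Also added: dexamethasone agonist, 1.0 µM final, for 30 min / Timing: induction 48 h, compound 1 h, agonist 30 min / Measured by: high-content fluorescence imaging after fixation / Read-out: nuclear-to-cytoplasmic GR-EGFP distribution per well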
# Lmaj promast – Leishmania major promastigote growth inhibition, primary screen; Leishmania major promastigotes, resazurin fluorescence viability; AID 1063, 2008; hit rate 9% among 200,000; inhibition, % at 10 µM; in the data active = inhibition above about 50%;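 also: promastigotes grown with compound for 44 hours at 28 °C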
# T cruzi repl – inhibitors of intracellular T. cruzi growth, primary screen, luminescence, NIH3T3 host cells. T. cruzi beta-gal in NIH3T3, 90 h. inhibition, % (concentration not given with the values). hit rate 1.4% among 300,000;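 active = mean inhibition across valid replicates above about 55%, limit read from the data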;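 also: signal also drops with host cell toxicity which is not excluded here; 0% = plate median of DMSO wells and 100% = zero luminescence signal; higher percent means less beta-gal luminescence so fewer parasites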
#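 compound dosing = single 50 nL compound addition per well in DMSO | material = NIH/3T3 host cells with β-galactosidase reporter T. cruzi | input = 5,000 host fibroblasts per well | timing = ≥90 h infection period, 3 h prior cell attachment | read-out basis = percent inhibition of parasite-derived β-gal signal | detection = GalScreen β-gal luminescence, detergent lysis, 60 min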
# UPR CHOP act – activators of apoptotic CHOP UPR arm, primary screen, cell-based, CHO-CHOP luciferase reporter, luminescence, uHTS; activation, % at 10 µM; hit rate 0.34% among 330,000; UPR activation; percent of tunicamycin response over DMSO baseline;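 active = at 10 µM dose, activation of 40% or more, normalized to positive control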;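 also: 100% = tunicamycin at 10 µg/mL and 0% = DMSO alone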
#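 Assay system: CHO-CHOP cells, stable luciferase reporter of PERK-eIF2a-CHOP signalling / Buffer or medium: F12 plus 10% serum / Compound dosing: one dose, 10 µM in 0.5% DMSO / Times: 6 h compound treatment, 37 °C / Technique: luciferase luminescence / Read-out: % reporter activation, DMSO baseline versus tunicamycin full activation / Benchmarks: tunicamycin and DMSO controls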
# CHOP inh – inhibitors of CHOP promoter induction, primary screen, cell-based, unfolded protein response, luciferase reporter. inhibition, % at 10 µM. hit rate 3.8% among 220,000. CHO-K1 CHOP-promoter luciferase, tunicamycin-induced, 15-18 h. AID 2732, 2010;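 active = compounds that reduced the stress-induced luciferase reporter signal by more than about 70% of percent inhibition, limit read from the data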;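 also: 0% = tunicamycin plus vehicle and 100% = wells without tunicamycin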
# L major 1uM – Leishmania major promastigote growth inhibition, confirmation, 1 µM repeat of primary hits | shares compounds with Lmaj promast | L. major promastigote growth, resazurin fluorescence, 48 h | inhibition, % at 1 µM | hit rate 13% among 1,100;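 active = inhibition above about 50% in both repeat tests, limit read from the data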
# Numbers without * were called inactive; nt = no result given.
SMILES,XBP1 UPR activ,Dynein transport,Lmaj promast,T cruzi repl,UPR CHOP act,CHOP inh,L major 1uM
Cc1ccc(C(C)(C)NC(=O)C2CCC(=O)N(CC3CCCCC3)C2)cc1 (stereo unspecified),-1,nt,nt,7,3,nt,nt
CC(c1cccs1)N(C(=O)Nc1ccccc1)C1CCCCC1 (stereo unspecified),-2,0.073,38,-3,4,44,nt
CCOC(=O)c1cnc2c(OC)cccc2c1Nc1ccc2c(c1)OCCO2,2,0.79,53*,10,-1,23,13
CC(C)(C)N(Cc1ccccc1)C(=O)COC(=O)CSc1ccc([N+](=O)[O-])cc1,-4,nt,nt,-6,-1,nt,nt
O=C(Nc1ccccc1-c1nc2ccccc2s1)c1cccnc1,1,-0.2,95*,-3,1,-24,6
O=C(O)c1ccc(Nc2cc(Cl)c3nonc3c2[N+](=O)[O-])cc1,0,-0.57,-8,1,1,-20,nt
CC1=CC(C)(C)N(C(=O)Nc2ccccc2)c2ccccc21,-1,0.21,4,9,2,2,nt
Cc1[nH]c2ccccc2c1N=Nc1ccccc1C(=O)O,-1,2.6,68*,5,0,34,-5
Nc1nn(-c2ccccc2)c(N)c1N=Nc1ccc2c(c1)OCO2,1,0.013,87*,21,2,-22,79*
COc1ccccc1NS(=O)(=O)c1cccc(C(=O)NCc2ccco2)c1,-2,-0.63,4,-12,1,-2,nt
O=C(CN1C(=O)NC2(CCOc3ccccc32)C1=O)NCc1ccccc1 (stereo unspecified),-3,nt,nt,nt,0,nt,nt
O=C(Nc1nc(-c2cccc([N+](=O)[O-])c2)cs1)C(c1ccccc1)c1ccccc1,3,0.89,59*,53,1,28,-2
CCOCCCn1c(SCc2ccccc2)nnc1-c1ccncc1,-3,nt,nt,4,1,nt,nt
CCC1CCCCN1C(=O)CSc1nc2ncccc2[nH]1 (stereo unspecified),-4,nt,nt,-8,0,nt,nt
CC12COC3(P(=O)(c4ccccc4)c4ccccc4)CC1CCC23CP(=O)(c1ccccc1)c1ccccc1 (stereo unspecified),6,0.086,62*,25,-1,14,-7
COCCCNC(=O)CN(c1ccc(F)cc1)S(=O)(=O)c1ccc2c(c1)OCCO2,-2,nt,nt,0,0,nt,nt
Cc1nc(NC(=O)c2ccc(Cl)cc2)sc1-c1csc(Nc2cccc(F)c2)n1,nt,-0.05,10,-24,nt,27,nt
Cc1ccc(S(=O)(=O)c2c(C)nn(C(C)(C)C)c2OC(=O)CC(C)C)cc1,-1,-1.2,15,1,-1,80*,nt
Cn1c(SCCN2CCCCC2)nnc1-c1ccccc1Br,2,-0.69,73*,11,-1,39,-2
O=C(Nc1ccc2c(c1)OCCO2)C(=O)NC1CC1,-9,nt,nt,-8,2,nt,nt
O=C(NC(=S)NNC(=O)c1cnccn1)c1ccc(Cl)cc1,-2,1.3,nt,11,-3,60,nt
O=C(c1ccc(Cn2c(=O)[nH]c3ccccc3c2=O)cc1)N1CCN(c2ccccc2)CC1,1,0.51,94*,12,0,52,14
CCn1cc(C(=O)OCc2ccc(F)cc2)c(=O)c2ccc(C)nc21,4,1.4,50*,19,0,51,-2
CCn1c(CCNC(=O)c2ccc(OC)cc2)nnc1SCc1ccc(Cl)cc1Cl,-2,0.14,91*,15,0,52,nt
CC1=C(Nc2ccc(C(=O)O)cc2)C(=O)c2ccccc2C1=O,-4,nt,nt,-13,2,nt,nt
FC(F)Sc1ccc(-n2cc(-c3ccc(Cl)cc3)[n+]3c2CCC3)cc1,2,-0.11,31,2,5,5,nt

# Source: PubChem BioAssay
